Test [1] in a line: Inhibition of Trichophyton mentagrophytes 445 growth for 120 hours in vitro. Format: functional, Arthroderma benhamiae. The essentials: (§1)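 Dermatophyte grown in MOPS-buffered (0.165 M, pH 7.0) RPMI 1640 containing L-glutamine, in an M27-A microdilution format. Inoculum 5 × 10^3 cfu/mL final. Compounds from DMSO stocks (≤2% final), 2-fold dilutions 1000–0.24 µmol/L. Incubated at 35 °C, growth judged visually at 72 and 120 h. MIC endpoint is 80% inhibition relative to control; measured twice in duplicate.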

For test [2], the system named is Pichia kudriavzevii. Description: Inhibition of Candida krusei ATCC 6258 growth for 24 hours in vitro. Format: functional. An outline of the steps: (§2)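 NCCLS M27-A broth microdilution in RPMI 1640 with L-glutamine and 0.165 M MOPS, pH 7.0. Isolates kept on Sabouraud dextrose agar. Inoculum 5 × 10^3 cfu/mL final. Compounds were diluted in DMSO (≤2% final) and tested in 2-fold dilutions of 1000–0.24 µmol/L. Incubation at 35 °C, OD540 read at 24 and 48 h. MIC = 80% growth inhibition versus control; assays run twice in duplicate.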

Test [3] deals with Candida albicans. Kind of test: Inhibition of Candida albicans ATCC 44859 growth for 48 hours in vitro. Format: functional. An outline of the steps: as §2
The test system of test [4] is Candida parapsilosis. Kind of test: Inhibition of Candida parapsilosis ATCC 22019 growth for 48 hours in vitro. Format: functional. The essentials: as §2
The subject of test [5] is Candida albicans. Description: Inhibition of Candida albicans ATCC 90028 for 48 hours in vitro. The format is functional. The essentials:
as §2

The test system of test [6] is Pichia kudriavzevii. Description: Inhibition of Candida krusei ATCC 6258 growth for 48 hours in vitro. Format: functional. An outline of the steps:
as §2

Test [7] deals with Trichosporon beigelii. Description: Inhibition of Trichosporon beigelli 1188 for 24 hours in vitro. Format: functional. The essentials:
(§3)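 Microdilution following NCCLS M27-A. Medium: RPMI 1640 with L-glutamine, 0.165 M MOPS, pH 7.0. Final inoculum 5 × 10^3 cfu/mL. Compounds dissolved in DMSO, final ≤2%, serially halved from 1000 to 0.24 µmol/L. Incubated at 35 °C and read at 24 and 48 h. MIC defined as 80% inhibition of control growth; run twice in duplicate.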

Test [8] deals with Candida albicans. Description: Inhibition of Candida albicans ATCC 90028 for 24 hours in vitro. The format is functional. The essentials: as §2
The test system of test [9] is Pichia kudriavzevii. Kind of test: Inhibition of Candida krusei E28 growth for 48 hours in vitro. The format is functional. An outline of the steps: as §2
The subject of test [10] is Nakaseomyces glabratus. Kind of test: Inhibition of Candida glabrata 20/I growth for 24 hours in vitro. The format is functional. The essentials:
as §2

Test [11] deals with Candida tropicalis. Description: Inhibition of Candida tropicalis 156 growth for 48 hours in vitro. The format is functional. The essentials: as §2
Test [12] relates to Clavispora lusitaniae. Description: Inhibition of Candida lusitaniae 2446/I growth for 48 hours in vitro. Format: functional. The essentials: as §2
Test [13] deals with Candida parapsilosis. Kind of test: Inhibition of Candida parapsilosis ATCC 22019 growth for 24 hours in vitro. The format is functional. An outline of the steps: as §2
The subject of test [14] is Pichia kudriavzevii. Kind of test: Inhibition of Candida krusei E28 growth for 24 hours in vitro. Format: functional. The essentials: as §2
Test [15] has as its system Trichosporon beigelii. Kind of test: Inhibition of Trichosporon beigelli 1188 for 48 hours in vitro. Format: functional. An outline of the steps:
as §3

In test [16] the test system is Nakaseomyces glabratus. Kind of test: Inhibition of Candida glabrata 20/I growth for 48 hours in vitro. The format is functional. An outline of the steps:
as §2

Test [17] relates to Candida tropicalis. Kind of test: Inhibition of Candida tropicalis 156 growth for 24 hours in vitro. The format is functional. The essentials:
as §2

Test [18] deals with Clavispora lusitaniae. Kind of test: Inhibition of Candida lusitaniae 2446/I growth for 24 hours in vitro. Format: functional. An outline of the steps:
as §2

The subject of test [19] is Aspergillus fumigatus. Description: Inhibition of Aspergillus fumigatus 231 growth for 48 hours in vitro. Format: functional. The essentials: (§4)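 Filamentous isolates tested by microdilution per NCCLS M27-A in RPMI 1640 plus L-glutamine, buffered with 0.165 M MOPS to pH 7.0. Final inoculum 5 × 10^3 cfu/mL. Compounds in DMSO (final ≤2%), 2-fold series over 1000–0.24 µmol/L. Plates held at 35 °C and read visually after 24 and 48 h. MIC taken as 80% inhibition of control growth; determined twice in duplicate.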

In test [20] the test system is Candida albicans. Description: Inhibition of Candida albicans ATCC 44859 growth for 24 hours in vitro. The format is functional. The essentials:
as §2

In test [21] the test system is Lichtheimia corymbifera. Kind of test: In vitro inhibition of Absidia corymbifera 272 growth for 48 hours. Format: functional. The essentials:
as §4

In test [22] the test system is Aspergillus fumigatus. Description: Inhibition of Aspergillus fumigatus 231 growth for 24 hours in vitro. Format: functional. The essentials: as §4
The nature of test [23]: Inhibition of Trichophyton mentagrophytes 445 growth for 72 hours in vitro. Format: functional, Arthroderma benhamiae. An outline of the steps:
as §1

The subject of test [24] is Lichtheimia corymbifera. Kind of test: In vitro inhibition of Absidia corymbifera 272 growth for 24 hours. The format is functional. An outline of the steps:
as §4

The mark [25] stands for this setting: Trichophyton benhamiae, 120 h, read-out: MIC.
Setting [26] is: Pichia kudriavzevii, ATCC 6258, 24 h, read-out: MIC.
Setting [27] is: Candida albicans, ATCC 44859, 48 h, read-out: MIC.
[28] abbreviates: Lodderomyces parapsilosis, ATCC 22019, 48 h, read-out: MIC.
[29] abbreviates: Candida albicans, ATCC 90028, 48 h, read-out: MIC.
The mark [30] stands for this setting: Pichia kudriavzevii, ATCC 6258, 48 h, read-out: MIC.
The mark [31] stands for this setting: Trichosporon beigelii, 24 h, read-out: MIC.
Setting [32] is: Candida albicans, ATCC 90028, 24 h, read-out: MIC.
[33] abbreviates: Pichia kudriavzevii, 48 h, read-out: MIC.
Setting [34] is: Nakaseomyces glabratus, 24 h, read-out: MIC.
Where [35] appears, read: Candida tropicalis, 48 h, read-out: MIC.
The mark [36] stands for this setting: Clavispora lusitaniae, 48 h, read-out: MIC.
Where [37] appears, read: Lodderomyces parapsilosis, ATCC 22019, 24 h, read-out: MIC.
[38] abbreviates: Pichia kudriavzevii, 24 h, read-out: MIC.
Where [39] appears, read: Trichosporon beigelii, 48 h, read-out: MIC.
[40] abbreviates: Nakaseomyces glabratus, 48 h, read-out: MIC.
Where [41] appears, read: Candida tropicalis, 24 h, read-out: MIC.
Where [42] appears, read: Clavispora lusitaniae, 24 h, read-out: MIC.
Where [43] appears, read: Aspergillus fumigatus, 48 h, read-out: MIC.
Where [44] appears, read: Candida albicans, ATCC 44859, 24 h, read-out: MIC.
Setting [45] is: Lichtheimia corymbifera, 48 h, read-out: MIC.
[46] abbreviates: Aspergillus fumigatus, 24 h, read-out: MIC.
[47] abbreviates: Trichophyton benhamiae, 72 h, read-out: MIC.
Setting [48] is: Lichtheimia corymbifera, 24 h, read-out: MIC.

Converted amounts (≈) assume the structure as drawn.

On to `O=C1OC(CO)C=C1c1cccc(Cl)c1` (configuration not stated), for which the MIC in test [1] (setting [25]) was 15.6 µM (≈ 3.51 µg/mL); in the test with Pichia kudriavzevii [2] (setting [26]), 1000 µM (≈ 225 µg/mL); in the test with Candida albicans [3] (setting [27]) it was 62.5 µM (≈ 14 µg/mL); in the test with Candida parapsilosis [4] (setting [28]) it was 1000 µM (≈ 225 µg/mL); with Candida albicans [5] (setting [29]) it was 250 µM (≈ 56.2 µg/mL); with Pichia kudriavzevii [6] (setting [30]), above 1000 µM. In addition, the MIC was 250 µM (≈ 56.2 µg/mL) in the test on Trichosporon beigelii [7] (setting [31]); 250 µM (≈ 56.2 µg/mL) in the test with Candida albicans [8] (setting [32]); above 1000 µM with Pichia kudriavzevii [9] (setting [33]); 62.5 µM (≈ 14 µg/mL) with Nakaseomyces glabratus [10] (setting [34]); above 1000 µM in the test on Candida tropicalis [11] (setting [35]); 1000 µM (≈ 225 µg/mL) in the test on Clavispora lusitaniae [12] (setting [36]). For the same compound, the MIC with Candida parapsilosis [13] (setting [37]) stood at 500 µM (≈ 112 µg/mL); with Pichia kudriavzevii [14] (setting [38]), 1000 µM (≈ 225 µg/mL); in the test with Trichosporon beigelii [15] (setting [39]), 1000 µM (≈ 225 µg/mL); in the test on Nakaseomyces glabratus [16] (setting [40]), 62.5 µM (≈ 14 µg/mL); with Candida tropicalis [17] (setting [41]), 500 µM (≈ 112 µg/mL); with Clavispora lusitaniae [18] (setting [42]) it was 250 µM (≈ 56.2 µg/mL). In addition, the MIC worked out at 125 µM (≈ 28.1 µg/mL) in the test on Aspergillus fumigatus [19] (setting [43]); 31.2 µM (≈ 7.02 µg/mL) in the test with Candida albicans [20] (setting [44]); 500 µM (≈ 112 µg/mL) with Lichtheimia corymbifera [21] (setting [45]); 31.2 µM (≈ 7.02 µg/mL) in the test on Aspergillus fumigatus [22] (setting [46]); 15.6 µM (≈ 3.51 µg/mL) in test [23] (setting [47]); 125 µM (≈ 28.1 µg/mL) in the test on Lichtheimia corymbifera [24] (setting [48]).

As for `CC(C)(C)C(=O)OCC1C=C(c2ccc(Cl)c(Cl)c2)C(=O)O1` (stereo in doubt; 2c), the MIC in test [1] came to 0.49 uM l-1; with Pichia kudriavzevii [2], 7.81 uM l-1; against Candida albicans [3] it was 1.95 uM l-1; in the test with Candida parapsilosis [4] it was 3.91 uM l-1; in the test on Candida albicans [5], 1.95 µM (≈ 0.669 µg/mL); against Pichia kudriavzevii [6] it was 31.25 uM l-1. The MIC in the test on Trichosporon beigelii [7] was found to be 1.95 uM l-1; against Candida albicans [8], 1.95 uM l-1; in the test on Pichia kudriavzevii [9] it was 7.81 uM l-1; against Nakaseomyces glabratus [10] it was 0.49 µM (≈ 0.168 µg/mL); in the test with Candida tropicalis [11] it was 7.81 uM l-1; with Clavispora lusitaniae [12], 3.91 uM l-1. Moreover, the MIC is given as 3.91 uM l-1 against Candida parapsilosis [13]; 3.91 uM l-1 with Pichia kudriavzevii [14]; 7.81 uM l-1 in the test with Trichosporon beigelii [15]; 0.98 uM l-1 against Nakaseomyces glabratus [16]; 3.91 uM l-1 in the test on Candida tropicalis [17]; 1.95 uM l-1 in the test on Clavispora lusitaniae [18]. For the same compound, the MIC turned out to be 3.91 uM l-1 against Aspergillus fumigatus [19]; 0.49 µM (≈ 0.168 µg/mL) in the test with Candida albicans [20]; 15.63 uM l-1 against Lichtheimia corymbifera [21]; 1.95 uM l-1 with Aspergillus fumigatus [22]; 0.24 uM l-1 in test [23]; 7.81 uM l-1 against Lichtheimia corymbifera [24].

With `CC(=O)OCC1C=C(c2cccc(Cl)c2)C(=O)O1` (configuration not stated), the MIC is 1.95 µM (≈ 0.52 µg/mL) in [1] (setting [25]); 3.91 µM (≈ 1.04 µg/mL) in the test on Pichia kudriavzevii [2] (setting [26]); 3.91 µM (≈ 1.04 µg/mL) in the test on Candida albicans [3] (setting [27]); 7.81 µM (≈ 2.08 µg/mL) in the test with Candida parapsilosis [4] (setting [28]); 7.81 µM (≈ 2.08 µg/mL) with Candida albicans [5] (setting [29]); 7.81 µM (≈ 2.08 µg/mL) with Pichia kudriavzevii [6] (setting [30]). Further, the MIC is 3.91 µM (≈ 1.04 µg/mL) in the test on Trichosporon beigelii [7] (setting [31]); 3.91 µM (≈ 1.04 µg/mL) in the test on Candida albicans [8] (setting [32]); 7.81 µM (≈ 2.08 µg/mL) in the test on Pichia kudriavzevii [9] (setting [33]); below 0.98 µM in the test on Nakaseomyces glabratus [10] (setting [34]); 15.6 µM (≈ 4.17 µg/mL) in the test on Candida tropicalis [11] (setting [35]); 7.81 µM (≈ 2.08 µg/mL) in the test on Clavispora lusitaniae [12] (setting [36]). Further, the MIC was 7.81 µM (≈ 2.08 µg/mL) with Candida parapsilosis [13] (setting [37]); 7.81 µM (≈ 2.08 µg/mL) with Pichia kudriavzevii [14] (setting [38]); 15.6 µM (≈ 4.17 µg/mL) with Trichosporon beigelii [15] (setting [39]); 0.98 µM (≈ 0.261 µg/mL) in the test with Nakaseomyces glabratus [16] (setting [40]); 7.81 µM (≈ 2.08 µg/mL) in the test on Candida tropicalis [17] (setting [41]); 3.91 µM (≈ 1.04 µg/mL) in the test with Clavispora lusitaniae [18] (setting [42]). For the same compound, the MIC with Aspergillus fumigatus [19] (setting [43]) came to 3.91 µM (≈ 1.04 µg/mL); with Candida albicans [20] (setting [44]) it was 0.98 µM (≈ 0.261 µg/mL); with Lichtheimia corymbifera [21] (setting [45]) it was 7.81 µM (≈ 2.08 µg/mL); in the test with Aspergillus fumigatus [22] (setting [46]), 1.95 µM (≈ 0.52 µg/mL); in test [23] (setting [47]), 1.95 µM (≈ 0.52 µg/mL); in the test with Lichtheimia corymbifera [24] (setting [48]), 3.91 µM (≈ 1.04 µg/mL).

For the origin of these results see ChEMBL document CHEMBL1134691, “3-Phenyl-5-acyloxymethyl-2H,5H-furan-2-ones: synthesis and biological activity of a novel group of potential antifungal drugs” (2001).
